Source: PubChem (several laboratories)
Hits are enriched below; roughly 2.1% of the tested compounds scored in any of these assays.
Ins promoter up: MIN6 insulin promoter up-regulation; MIN6 insulin promoter-GFP reporter, high-content imaging; active compounds read high; z-score at 5 µM; 190,000 tested, 0.3% active; AID 1625;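 active = z-score above 3 at 5 µM with at least 500 cells counted in the well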
Dynein cargo inh: dynein cargo transport inhibition. 3617.4 mouse cells, GR-EGFP nuclear translocation imaging; test concentration mostly 20 µM; stimulated with dexamethasone, 1 µM; active compounds read low. z-score, hits read low. 220,000 tested, 0.47% active;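 active = plate z-score of nuclear minus cytoplasmic receptor signal below a set negative limit, without overly bright fluorescence or cell loss, cut at about -3.5 in these data, passing the limit was not always enough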;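 also: z-score of nuclear minus cytoplasmic ring GR-EGFP intensity difference per well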
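medium = tetracycline-free induction medium containing charcoal-stripped FBS | probe or stimulus = dexamethasone, 1.0 µM final | timing = 48 h induction, then 1 h compound, then 30 min agonist, 37 °C | detection = automated 10x imaging of fixed Hoechst-stained cells | read-out basis = nuclear versus cytoplasmic GR-EGFP signal, averaged per well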
PERK inhibitor: human PERK inhibition, primary cell-based screen | 220,000 tested, 0.17% active | CHO PERK-DD fusion, SEAP luminescence translation reporter | AID 1416 | inhibition, % at 5.6 µM | Q9NZJ5;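 active = inhibition above the mean inhibition of all tested compounds plus 3 SD, set separately per screening campaign, cut at about 2.9% in these data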;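 also: PERK kinase domain activated by AP20187 dimerizer at 100 nM; 0% = DMSO with dimerizer and 100% = rapamycin at 8.4 µM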
Target sequence (Q9NZJ5 whole entry, looked up, the tested form may be a part): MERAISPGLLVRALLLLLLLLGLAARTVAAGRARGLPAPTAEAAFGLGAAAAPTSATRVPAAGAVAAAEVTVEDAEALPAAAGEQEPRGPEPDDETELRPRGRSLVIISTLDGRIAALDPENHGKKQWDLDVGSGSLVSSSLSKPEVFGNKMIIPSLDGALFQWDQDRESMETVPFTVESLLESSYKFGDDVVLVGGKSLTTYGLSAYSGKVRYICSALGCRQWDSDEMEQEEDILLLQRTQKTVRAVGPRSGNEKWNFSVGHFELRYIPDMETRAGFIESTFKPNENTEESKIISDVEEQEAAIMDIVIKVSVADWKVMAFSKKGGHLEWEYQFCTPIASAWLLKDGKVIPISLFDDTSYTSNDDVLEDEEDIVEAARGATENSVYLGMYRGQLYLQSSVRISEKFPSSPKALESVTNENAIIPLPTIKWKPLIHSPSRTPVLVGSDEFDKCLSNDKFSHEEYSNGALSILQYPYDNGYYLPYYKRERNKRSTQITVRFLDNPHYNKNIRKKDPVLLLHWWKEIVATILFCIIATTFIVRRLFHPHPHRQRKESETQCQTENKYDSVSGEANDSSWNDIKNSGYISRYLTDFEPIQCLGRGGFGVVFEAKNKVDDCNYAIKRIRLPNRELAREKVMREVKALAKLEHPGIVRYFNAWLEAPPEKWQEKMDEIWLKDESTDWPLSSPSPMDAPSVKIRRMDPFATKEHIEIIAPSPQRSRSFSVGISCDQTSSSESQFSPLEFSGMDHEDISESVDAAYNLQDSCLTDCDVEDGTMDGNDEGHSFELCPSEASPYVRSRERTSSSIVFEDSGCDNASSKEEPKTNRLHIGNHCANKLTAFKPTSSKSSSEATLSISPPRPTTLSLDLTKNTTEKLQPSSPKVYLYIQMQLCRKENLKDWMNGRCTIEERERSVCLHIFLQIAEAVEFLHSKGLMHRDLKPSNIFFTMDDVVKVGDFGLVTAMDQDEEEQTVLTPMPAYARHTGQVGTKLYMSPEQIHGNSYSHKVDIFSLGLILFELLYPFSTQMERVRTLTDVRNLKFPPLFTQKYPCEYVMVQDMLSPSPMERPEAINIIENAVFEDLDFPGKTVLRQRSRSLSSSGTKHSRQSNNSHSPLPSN
INS promoter inh: TRM-6 insulin promoter activity inhibition; TRM-6 cells (human fetal islet line), insulin promoter-eGFP reporter, imaging; reporter expression induced with tamoxifen; inhibition, % at 2 µM; 130,000 tested, 0.9% active;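 active = inhibition above the mean plus 3 SD, with well images judged a real hit on visual review, cut at about 60% in these data, passing the limit was not always enough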
Autophagy HCS: alters autophagy in cells | MEF GFP-LC3 puncta imaging; test concentration mostly 10 µM | calls only at 10 µM (by protocol) | 190,000 tested, 0.98% active | AID 463193;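 active = percentage of spot-positive cells more than 3 SD above its plate mean, without a fluorescence outlier flag or 80% toxicity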;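 also: spot-positive cell cutoff set from DMSO-treated cells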
* hit, by the source's call; i = inactive; / = no result shown; + = active, no number.

SMILES	Ins promoter up	Dynein cargo inh	PERK inhibitor	INS promoter inh	Autophagy HCS
CSc1nn2cc(CCN3CCOCC3)c(-c3ccc(F)cc3)nc2c1C#N	0.12	2.9	0	-156	+
COc1cc(N2CCCC2)c(OC)cc1/C=c1/sc2nc3ccccc3n2c1=O	17*	-5.9	2	/	+
COc1ccc(C(=O)NCCc2nnc(SCC(=O)Nc3ccccc3F)n2C)cc1	0.13	1.1	0	/	i
O=C(Nc1ccccc1C(F)(F)F)c1ncn[nH]1	1.9	0.65	0	/	/
COc1ccccc1N=C(C)C1=C(O)CC(c2ccccc2)CC1=O (stereo not given)	-0.63	2.6	2	-163	+
COC(=O)c1cc(F)c(-n2cncn2)c(F)c1	/	-0.23	0	-25	i
COC(=O)c1ccc(C(C(=O)NC2CCCCC2)N(Cc2ccc(F)cc2)C(=O)Cc2cccs2)cc1 (stereo not given)	-0.45	-0.77	1	-44	i
CSCCC1NC(=O)N(C(C)C(=O)Nc2cc(Cl)cc(Cl)c2)C1=O (stereo not given)	0.04	-0.38	0	-42	i
COCCn1nnnc1C(C(C)C)N1CCSCC1 (stereo not given)	/	-0.37	1	/	i
COc1ccc(/C=C/C(=O)c2ccc(O)cc2)cc1COc1ccc(F)cc1	0.23	-0.0039	0	16	i
Cc1cc2c(cc1C)CSC(c1ccc3ccccc3c1O)SC2	0.2	1.2	1	63*	i
Cc1cc(C)n2c(=O)c3ccc(Cl)cc3nc2c1C#N	0.73	0.5	2	-83	i
CC1(C)CC(=O)C2=C(C1)OC(N)=C(C#N)C2c1cn(-c2ccccc2)nc1-c1ccc(F)cc1 (stereo not given)	-0.4	-0.76	0	/	+
Cn1cccc1C(=O)C(=O)Nc1ccc(F)c(F)c1	0.24	0.57	1	33	i
Cc1ccc(-c2cc(C(=O)Nc3cccnc3)c3ccccc3n2)o1	-0.07	-4.4*	0	/	i
CC(C)Cn1c(=O)c2c(nc3n2CCCN3CCc2ccccc2)n(C)c1=O	-4.1	4.3	-1	-26	i
Cc1ccc2c(c1)Oc1ccc(NC(=O)CCl)cc1C(=O)N2	0.7	0.3	0	-200	+
O=C(c1ccccc1)c1c[nH]c(C(=O)C(Cl)(Cl)Cl)c1	-0.08	0.24	1	/	i
CCOC(=O)c1cc(C(C)C)sc1NC(=O)COC(=O)CCS(=O)(=O)c1ccccc1	0.3	-0.25	1	60*	i
Fc1cccc(CN2CCN(Cc3nc(CCc4ccccc4)no3)CC2)c1	-0.16	0.28	1	/	i
CN1/C(=C\C=C2/C(=O)Oc3ccccc3C2=O)C(C)(C)c2ccccc21	/	-2.1	-1	-223	+
C/C(=N\NC(=O)CCCNc1ccc(C)cc1)c1ccccn1	-0.72	0.14	1	64*	i
COC(=O)CON1C(=O)c2ccccc2C1=O	-0.09	-0.31	1	-60	i
COc1ccc(NC(=S)NNc2ccc([N+](=O)[O-])cc2S(=O)(=O)Nc2ccc(C)cc2C)cc1	/	-0.18	-1	-21	i
Cc1ccc(-n2c(=O)c3ccccc3n(CC(=O)NCc3ccco3)c2=O)cc1	-0.95	0.95	0	73*	i
SMILES	Ins promoter up	Dynein cargo inh	PERK inhibitor	INS promoter inh	Autophagy HCS
CCN(CC)S(=O)(=O)c1ccc(/C=C/C(=O)OCC(=O)Nc2ccc(S(N)(=O)=O)cc2)cc1	1.4	0.9	1	0	i
CCc1ccc(C2(O)CC(C(F)(F)F)=NN2C(=O)Cc2ccc([N+](=O)[O-])cc2)cc1 (stereo not given)	/	1.6	0	-55	i
COC(=O)[C@@H]1CC[C@H](C)[C@@H](c2ccc(C)cc2)N1C(=O)c1ccc(/C=N/OCC[C@@H]2C=C[C@H](OC(C)=O)[C@@H](COC(C)=O)O2)cc1	-0.23	0.95	-1	0	i
CC(=O)Nc1ccc(NC2=Nc3ccccc3N3C2=Nc2c(c(C)nn2-c2ccccc2)C3c2ccccc2)cc1 (stereo not given)	-0.56	-0.49	-1	64	i
O=C(Nc1nc2ccc([N+](=O)[O-])cc2s1)C1CCCO1 (stereo not given)	0.16	0.29	1	/	+
COc1cccc(/C=C/C(=O)Nc2ccc3c(c2)OCCO3)c1OC	-0.58	0.035	0	/	+
CCCCCCOC(=O)C(C#N)c1nc2ccccc2nc1N1CCN(CC)CC1 (stereo not given)	-0.41	-0.84	-1	-3	+
COc1ccc(CCNC(=O)CCN2C(=O)c3cccc4cccc(c34)C2=O)cc1OC	0.08	-0.2	0	/	i
CN1C/C(=C\c2ccc(N3CCOCC3)cc2)C(=O)/C(=C/c2ccc(N3CCOCC3)cc2)C1	-0.02	-3.4	-1	-17	i
CCCCOc1ccc(-c2nnn(CC(=O)NCc3ccco3)n2)cc1	-1.4	0.74	0	31	+
COC(=O)Nc1ccc(S(=O)(=O)Nc2ccc(O)cc2)cc1	/	0.48	0	79*	i
CCOC(=O)C1=C(C)OC(N)=C(C#N)C1c1cc2c(cc1[N+](=O)[O-])OCO2 (stereo not given)	0.32	-1.4	1	-100	i
Cc1ccc(CNC(=O)C(=O)NCC2OCCN2C(=O)c2ccc(Cl)cc2)cc1 (stereo not given)	-0.14	-0.32	0	-37	i
O=C(/C=C/c1ccccc1)CC(O)(c1ccccc1)C(F)(F)F (stereo not given)	0.33	-2.9	1	50	i
CCC(=O)Nc1cccc(C(=O)/C=C/c2cc(Br)ccc2OC)c1	0.08	-2	-2	94*	i
O=C1NN(c2ccc(Cl)c(Cl)c2)C(=O)/C1=C/c1cccc(OC(=O)c2cccs2)c1	-1.1	-3.8*	1	52	i
C/C(=N\Nc1nc2ccccc2[nH]1)c1ccc(N2CCOCC2)cc1	0.38	1.3	-1	75*	i
CCN1C(=O)/C(=C\c2ccncc2)SC1=Nc1ccc(C)c(C)c1	-1.2	-3	1	28	i
COc1ccc(/C=C/C(=O)c2ccccc2)cc1Cn1nnc2ccccc21	2.1	-1.2	0	/	i
C/C(=N\OC(=O)c1ccc(F)cc1)c1nccs1	1.6	0.69	3.2*	29	i
Clc1ccccc1Cc1noc(CN2CCN(Cc3ccccn3)CC2)n1	/	-0.5	0	/	i
CC(=O)OCC1(C)CN(c2ccccc2)NC1=O (stereo not given)	0.25	0.028	0	/	i
Clc1ccc(C[n+]2csc3ccccc32)cc1	-0.3	1.9	1	0	+
CSCCC(NC(=O)C1CCC(C)CC1)C(=O)NCCN1CCC(C)CC1 (stereo not given)	-0.1	0.46	0	/	i
O=C(CCN1C(=O)COc2ccccc21)N1CCCCC1	-0.33	0.37	0	21	i
N=c1n(CCN2CCCC2)c2ccccc2n1CC(O)c1ccc(Cl)c(Cl)c1 (stereo not given)	-1.8	4	-1	/	+
CC(C)(C)n1nc2c(c1NC(=O)c1ccco1)CS(=O)C2 (stereo not given)	-0.24	0.12	2	0	i
Cc1cccc(NC(=O)CSc2nc(N)c(NC(=O)c3cccs3)c(=O)[nH]2)c1C	0.53	-0.59	0	20	i
